According to ChEMBL document CHEMBL1124265, “Effects of D-amino acid substitution on antagonist activities of angiotensin II analogues” (J Med Chem, 1988):

Key:
Rattus norvegicus [1] = species on record: Rattus norvegicus; test: Dose required for the two fold increase in the dose of AII to produce the same elevation in blood pressure as in the control period.; assay type: functional
Summary of the method: (§1)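 Rat blood pressure assay in vivo, using 250-g rats. ID50 is the antagonist dose, in ng/rat per min, that requires a twofold increase in the AII dose to give the same blood pressure rise as in the control period.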

Oryctolagus cuniculus [2] = species on record: Oryctolagus cuniculus; test: In vitro AII-like activity, expressed as percent activity relative to AII (angiotensin II), measured in rabbit aorta; assay type: functional
[3] = biological target: Angiotensin II receptor (Homo sapiens) (UniProt P30556+P50052); test: In vitro angiotensin II-like activity, expressed as percent relative to angiotensin II, measured in the rabbit aorta strip assay; assay type: functional, tissue-based; settings: Oryctolagus cuniculus
Oryctolagus cuniculus [4] = species on record: Oryctolagus cuniculus; test: AII-like activity, expressed as percent relative to AII (angiotensin II) was measured in the in vitro rabbit aorta strip assay; g = partial agonist at 10 ng/mL; assay type: functional; settings: filed as partial agonist
Rattus norvegicus [5] = test: In vivo AII-like activity, expressed as percent activity relative to AII (angiotensin II), measured in rat blood pressure assay; g = partial agonist at 10 ng/mL; assay type: functional, organism-based; settings: filed as partial agonist
Summary of the method: (§2)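 Rat blood pressure assay in vivo. Residual agonist activity is expressed as percent activity relative to AII.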

Rattus norvegicus [6] = test: AII-like activity, expressed as percent relative to AII (angiotensin II) was measured in the in vivo rat blood pressure assay; assay type: functional; summary of the method: as §2
Oryctolagus cuniculus [7] = species on record: Oryctolagus cuniculus; test: pA2 value was determined in the range of competitive inhibition in the in vitro rabbit aorta strip assay; g = partial agonist at 10 ng/mL; assay type: functional; settings: filed as partial agonist
Rattus norvegicus [8] = test: Dose required for the two fold increase in the dose of AII to produce the same elevation in blood pressure as in the control period.(in vivo); assay type: functional; summary of the method: as §1
Rattus norvegicus [9] = test: In vivo AII-like activity, expressed as percent activity relative to AII (angiotensin II), measured in rat blood pressure assay; assay type: functional; summary of the method: as §2
Oryctolagus cuniculus [10] = species on record: Oryctolagus cuniculus; test: AII-like activity, expressed as percent activity relative to AII (angiotensin II), measured in rabbit aorta strip assay

Row | Compound | ID50 (Rattus norvegicus [1]) [ng min-1 rat-1] | Biological activity [3] [%] | also measured
1 | CC[C@H](C)[C@H](NC(=O)[C@H](Cc1ccc(O)cc1)NC(=O)[C@@H](NC(=O)[C@H](CCCN=C(N)N)NC(=O)CNC)C(C)C)C(=O)N[C@@H](Cc1c[nH]cn1)C(=O)N1CCC[C@H]1C(=O)N[C@H](Cc1ccccc1)C(=O)O | 12.5 | – | Biological activity (Oryctolagus cuniculus [2]): 0%
2 | CC[C@H](C)[C@H](NC(=O)[C@H](Cc1ccccc1)NC(=O)[C@@H](NC(=O)[C@H](CCCN=C(N)N)NC(=O)CNC)C(C)C)C(=O)N[C@@H](Cc1c[nH]cn1)C(=O)N1CCC[C@H]1C(=O)N[C@@H](Cc1ccc(O)cc1)C(=O)O | 50 | -0 | –
3 | CC[C@H](C)[C@H](NC(=O)[C@H](Cc1ccc(O)cc1)NC(=O)[C@@H](NC(=O)[C@H](CCCN=C(N)N)NC(=O)CNC)C(C)C)C(=O)N[C@@H](Cc1c[nH]cn1)C(=O)N1CCC[C@H]1C(=O)N[C@H](C(=O)O)c1ccccc1 | – | – | Biological activity (Oryctolagus cuniculus [4]): Partial agonist; Biological activity (Rattus norvegicus [5]): Partial agonist
4 | CC[C@H](C)[C@H](NC(=O)[C@H](Cc1ccc(O)cc1)NC(=O)[C@@H](NC(=O)[C@H](CCCNC(=N)N)NC(=O)CNC)C(C)C)C(=O)N[C@@H](Cc1c[nH]cn1)C(=O)N1CCC[C@H]1C(=O)N[C@@H](C(=O)O)C(C)C | 50 | – | Biological activity (Rattus norvegicus [6]): 10
5 | CC[C@H](C)[C@H](NC(=O)[C@H](Cc1ccc(O)cc1)NC(=O)[C@@H](NC(=O)[C@H](CCCN=C(N)N)NC(=O)CNC)C(C)C)C(=O)N[C@@H](Cc1c[nH]cn1)C(=O)N1CCC[C@H]1C(=O)N[C@H](Cc1ccc(O)cc1)C(=O)O | 20 | -0 | –
6 | CC[C@H](C)[C@H](NC(=O)[C@H](Cc1ccc(O)cc1)NC(=O)[C@@H](NC(=O)[C@H](CCCN=C(N)N)NC(=O)CNC)C(C)C)C(=O)N[C@@H](Cc1c[nH]cn1)C(=O)N1CCC[C@H]1C(=O)N[C@@H](CCc1ccccc1)C(=O)O | – | – | Biological activity (Oryctolagus cuniculus [4]): Partial agonist; pA2 (Oryctolagus cuniculus [7]): Partial agonist
7 | CC[C@H](C)[C@H](NC(=O)[C@@H]1CCCN1C(=O)[C@@H](Cc1c[nH]cn1)NC(=O)[C@@H](NC(=O)[C@H](Cc1ccc(O)cc1)NC(=O)[C@@H](NC(=O)[C@H](CCCN=C(N)N)NC(=O)CNC)C(C)C)[C@@H](C)CC)C(=O)O | – | -0 | Biological activity (Rattus norvegicus [6]): 0%; ID50 (Rattus norvegicus [8]): >1000 ng min-1 rat-1
8 | CC[C@H](C)[C@H](NC(=O)[C@H](Cc1ccccc1)NC(=O)[C@@H](NC(=O)[C@H](CCCN=C(N)N)NC(=O)CNC)C(C)C)C(=O)N[C@@H](Cc1c[nH]cn1)C(=O)N1CCC[C@H]1C(=O)N[C@H](Cc1ccc(O)cc1)C(=O)O | 25 | -0 | –
9 | CC[C@H](C)[C@H](NC(=O)[C@@H]1CCCN1C(=O)[C@H](Cc1c[nH]cn1)NC(=O)[C@H](NC(=O)[C@H](Cc1ccc(O)cc1)NC(=O)[C@H](NC(=O)[C@H](CCCN=C(N)N)NC(=O)CNC)C(C)C)C(C)C)C(=O)O | – | -0 | Biological activity (Rattus norvegicus [9]): 0%; ID50 (Rattus norvegicus [8]): >1000 ng min-1 rat-1
10 | CC[C@H](C)[C@H](NC(=O)[C@H](Cc1ccc(O)cc1)NC(=O)[C@@H](NC(=O)[C@H](CCCN=C(N)N)NC(=O)CNC)C(C)C)C(=O)N[C@@H](Cc1c[nH]cn1)C(=O)N1CCC[C@H]1C(=O)N[C@@H](C(=O)O)c1ccccc1 | 3.5 | -0 | –
11 | CC[C@H](C)[C@H](NC(=O)[C@H](Cc1ccc(O)cc1)NC(=O)[C@@H](NC(=O)[C@H](CCCN=C(N)N)NC(=O)CNC)C(C)C)C(=O)N[C@H](Cc1c[nH]cn1)C(=O)N1CCC[C@H]1C(=O)N[C@H](Cc1ccccc1)C(=O)O | 0 | -0 | Biological activity (Rattus norvegicus [9]): 0%
12 | CC[C@H](C)[C@H](NC(=O)[C@H]1CCCN1C(=O)[C@H](Cc1c[nH]cn1)NC(=O)[C@@H](NC(=O)[C@H](Cc1ccc(O)cc1)NC(=O)[C@@H](NC(=O)[C@H](CCCNC(=N)N)NC(=O)[C@@H](N)CC(=O)O)C(C)C)[C@@H](C)CC)C(=O)O | – | – | Biological activity (Oryctolagus cuniculus [10]): 0.1%
13 | CC[C@H](C)[C@H](NC(=O)[C@H](Cc1ccc(O)cc1)NC(=O)[C@@H](NC(=O)[C@H](CCCN=C(N)N)NC(=O)CNC)C(C)C)C(=O)N[C@@H](Cc1c[nH]cn1)C(=O)N1CCC[C@H]1C(=O)N[C@@H](C)C(=O)O | 15 | -0 | –
14 | CC[C@H](C)[C@H](NC(=O)[C@H](Cc1ccc(O)cc1)NC(=O)[C@@H](NC(=O)[C@H](CCCNC(=N)N)NC(=O)CNC)C(C)C)C(=O)N[C@@H](Cc1c[nH]cn1)C(=O)N1CCC[C@H]1C(=O)N[C@H](Cc1ccccc1)C(N)=O | 12.5 | – | –
15 | CC[C@H](C)[C@H](NC(=O)[C@@H]1CCCN1C(=O)[C@H](Cc1c[nH]cn1)NC(=O)[C@@H](NC(=O)[C@H](Cc1ccc(O)cc1)NC(=O)[C@@H](NC(=O)[C@@H](CCCN=C(N)N)NC(=O)CNC)C(C)C)[C@@H](C)CC)C(=O)O | – | -0 | ID50 (Rattus norvegicus [8]): 150 ng min-1 rat-1
16 | CC[C@H](C)[C@H](NC(=O)[C@@H]1CCCN1C(=O)[C@H](Cc1c[nH]cn1)NC(=O)[C@@H](NC(=O)[C@H](Cc1ccc(O)cc1)NC(=O)[C@@H](NC(=O)[C@H](CCCN=C(N)N)NC(=O)CNC)C(C)C)[C@@H](C)CC)C(=O)O | – | -0 | ID50 (Rattus norvegicus [8]): 10 ng min-1 rat-1
17 | CC[C@H](C)[C@H](NC(=O)[C@H](Cc1ccc(O)cc1)NC(=O)[C@@H](NC(=O)[C@H](CCCNC(=N)N)NC(=O)C[C@@H](N)C(=O)O)C(C)C)C(=O)N[C@@H](Cc1c[nH]cn1)C(=O)N1CCC[C@H]1C(=O)N[C@@H](CC(C)C)C(=O)O | 15 | – | –
